According to ChEMBL document CHEMBL1938334, “Quinoline tricyclic derivatives. Design, synthesis and evaluation of the antiviral activity of three new classes of RNA-dependent RNA polymerase inhibitors” (Bioorg Med Chem, 2011):

Assays:
[1] = Cytotoxicity against african green monkey Vero 76 cells after 48 to 96 hrs by crystal violet staining; type: cell-based; conditions: chlorocebus sabaeus
How it was run: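 Vero-76 cells were seeded at 4×10^5 cells/mL in D-MEM with L-glutamine, kanamycin and 10% FBS, then exposed to serial compound dilutions at 37 °C, 5% CO2 for 48–96 h. Viability was read by crystal violet staining. 50% cytotoxic concentration by linear regression relative to untreated controls; mean of three independent determinations.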

[2] = Cytotoxicity against MDBK cells after 48 to 96 hrs by MTT assay; type: cell-based, Bos taurus; conditions: cattle
How it was run: (§1)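 MDBK seeded at 6×10^5 and BHK at 1×10^6 cells/mL in MEM-Earle's with L-glutamine, 1 mM pyruvate, kanamycin, plus 10% horse serum (MDBK) or 10% FBS (BHK). Cells were grown at 37 °C, 5% CO2 with serial compound dilutions (DMSO stocks diluted in medium). Viability by MTT after 48–96 h. CC50 was taken by linear regression versus untreated controls; three independent determinations.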

[3] = Cytotoxicity against human MT4 cells after 96 hrs by MTT assay; type: cell-based
How it was run: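 Exponentially growing MT-4 cells seeded at 1×10^5 cells/mL in RPMI-1640 with 10% FBS, penicillin and streptomycin. Incubated with serial compound dilutions at 37 °C, 5% CO2 for 96 h; viability by MTT. CC50 by linear regression relative to untreated controls; mean of three independent determinations.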

[4] = system: Vesicular stomatitis Indiana virus; assay: Antiviral activity against clinical isolate Vesicular stomatitis Indiana virus infected in african green monkey Vero 76 cells assessed as reduction of virus-induced plaque formation after 2 days using crystal violet staining; type: functional, organism-based; conditions: 48 h
Reovirus sp. = assay: Antiviral activity against Reovirus type-1 3651 infected in hamster BHK21 cells assessed as inhibition of virus-induced cytopathogenicity after 3 to 4 days by MTT assay; type: functional, organism-based; conditions: Reovirus sp., 3651, BHK-21
How it was run: (§2)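 Host cells were seeded in 96-well plates at 3×10^4 cells/well (MDBK) or 5×10^4 cells/well (BHK-21) and grown to confluent monolayers overnight. They were infected at m.o.i. 0.01 in maintenance MEM with 0.5% inactivated FBS. Serial compound dilutions were added after 1 h. Viability was read by MTT after 3–4 days at 37 °C. EC50 was taken by linear regression against untreated controls. Mean of three determinations.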

[5] = Antiviral activity against Vaccinia virus Lister Elstree infected in african green monkey Vero 76 cells assessed as reduction of virus-induced plaque formation after 3 days using crystal violet staining; type: functional, cell-based; conditions: 72 h
Coxsackievirus B5 = assay: Antiviral activity against Human coxsackievirus B5 Ohio-1 infected in african green monkey Vero 76 cells assessed as reduction of virus-induced plaque formation after 3 days using crystal violet staining; type: functional, organism-based; conditions: Enterovirus B, Ohio-1, Vero, 72 h
[6] = Cytotoxicity against BHK21 cells after 48 to 96 hrs by MTT assay; type: cell-based, Mesocricetus auratus, BHK-21; conditions: hamster; how it was run: as §1
Poliovirus 1 = assay: Antiviral activity against Human poliovirus 1 strain Sabin Chat infected in african green monkey Vero 76 cells assessed as virus-induced reduction of plaque formation after 2 days using crystal violet staining; type: functional, cell-based; conditions: Enterovirus C, 48 h
Yellow fever virus = assay: Antiviral activity against Yellow fever virus 17D Stamaril Pasteur J07B01 infected in hamster BHK21 cells assessed as inhibition of virus-induced cytopathogenicity after 3 to 4 days by MTT assay; type: functional, cell-based; conditions: Stamaril Pasteur J07B01, BHK-21; how it was run: as §2
[7] = system: Human immunodeficiency virus 1; assay: Antiviral activity against HIV1 3B infected in human MT4 cells assessed as inhibition of virus-induced cytopathogenicity after 4 days by MTT assay; type: functional, organism-based; conditions: Human immunodeficiency virus 1, 3B, MT4, 96 h
How it was run: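 MT-4 cells (1×10^4 per well) were infected with HIV-1 IIIB at 100 CCID50, m.o.i. 0.01, together with serial compound dilutions. Viability was read by MTT after 4 days at 37 °C. EC50 was taken by linear regression versus untreated controls. Mean of three determinations.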

Human alphaherpesvirus 1 = assay: Antiviral activity against Human herpesvirus 1 strain KOS infected in african green monkey Vero 76 cells assessed as reduction of virus-induced plaque formation after 3 days using crystal violet staining; type: functional, organism-based; conditions: Human alphaherpesvirus 1, KOS, 72 h
[8] = Antiviral activity against Bovine viral diarrhea virus 1-NADL infected in MDBK cells assessed as inhibition of virus-induced cytopathogenicity after 3 to 4 days by MTT assay; type: functional, cell-based; conditions: Bovine viral diarrhea virus isolates and strains; how it was run: as §2
Human orthopneumovirus = assay: Antiviral activity against Human respiratory syncytial virus A2 infected in african green monkey Vero 76 cells assessed as reduction of virus-induced plaque formation after 5 days using crystal violet staining; type: functional, organism-based; conditions: 120 h
CCRF-CEM = assay: Cytotoxicity against human CCRF-CEM cells after 96 hrs by MTT assay; type: functional
How it was run: (§3)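 Cells were seeded at 1×10^5 cells/mL: leukaemia/lymphoma lines in RPMI-1640, solid tumour and fibroblast lines in specific media, all with 10% FCS. Serial compound dilutions were applied for 96 h at 37 °C, 5% CO2, under conditions allowing controls at least three rounds of multiplication. Viability was read by MTT. CC50 by linear regression. Mean of three determinations.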

CCRF-SB = assay: Cytotoxicity against human CCRF-SB cells after 96 hrs by MTT assay; type: functional; how it was run: as §3
[9] = Inhibition of Bovine viral diarrhea virus 1-NADL recombinant NS5B Cdelta 21 RNA dependent RNA polymerase expressed in Escherichia coli (DE3) using GTP as substrate preincubated for 30 mins before substrate addition measured after 120 mins by fluorescence assay
[10] = Inhibition of HCV1b BK 6xHis-tagged recombinant NS5B Cdelta 21 RNA dependent RNA polymerase expressed in Escherichia coli (DE3) using GTP as substrate preincubated for 30 mins before substrate addition measured after 120 mins by fluorescence assay; parameters: species or system Hepatitis C virus (isolate BK)
How it was run: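 His-tagged NS5B (BVDV C-terminal Δ24; HCV1b Δ21) from E. coli Rosetta 2(DE3)pLysS, Ni-NTA purified, 500–600 ng per 20 μL. The template was poly(rC) 10 μg/mL and the primer oligo(rG)12 0.1 μg/mL, with GTP 80 μM. Buffer: 20 mM Tris pH 7.0, 0.5 mM MnCl2 or 5 mM MgCl2, 5% DMSO. Enzyme/drug 30 min at RT, then GTP added; 120 min at 37 °C (BVDV) or 25 °C (HCV). Read-out was dsRNA dye fluorescence (ex 480/em 520). IC50 from dose–response fits.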

MCF7 = assay: Cytotoxicity against human MCF7 cells after 96 hrs by MTT assay; type: functional; conditions: MCF7, 96 h; how it was run: as §3
SK-MEL-28 = assay: Cytotoxicity against human SK-MEL-28 cells after 96 hrs by MTT assay; type: functional; conditions: SK-MEL-28, 96 h; how it was run: as §3
DU-145 = assay: Cytotoxicity against human DU145 cells after 96 hrs by MTT assay; type: functional; conditions: DU-145, 96 h; how it was run: as §3
HepG2 = assay: Cytotoxicity against human HepG2 cells after 96 hrs by MTT assay; type: functional; conditions: HepG2, 96 h; how it was run: as §3
Hepatitis C virus = assay: Antiviral activity against HCV1b infected in human GS4.1 cells assessed as inhibition of virus-induced cytopathogenicity by measuring viral NS4A protein level after 72 hrs by ELISA; type: functional, organism-based, Hepacivirus hominis; conditions: genotype 1b
How it was run: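 GS4.1 cells are Huh-7 cells carrying a genotype 1b subgenomic replicon, kept in 0.5 mg/mL G418. They were seeded at 7.5×10^3 cells/well with two-fold serial dilutions of compound (top 75 μM) and incubated 72 h at 37 °C. Huh-7 cells without the replicon served as negative control. NS4A was measured by cell ELISA with anti-NS4A mAb A-236, peroxidase and o-phenylenediamine, A492. EC50 came from four-parameter sigmoidal fit.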

[11] = Cytotoxicity against human CRL7065 cells after 96 hrs by MTT assay; type: cell-based, CRL-7065
How it was run: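 Foreskin fibroblasts seeded at 1×10^5 cells/mL in specific medium with 10% FCS and antibiotics; serial compound dilutions, 37 °C, 5% CO2, 96 h, under conditions allowing untreated controls at least three rounds of multiplication. MTT read-out; concentration reducing proliferation by 50% by linear regression versus untreated controls; three independent determinations.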

[12] = Cytotoxicity against human GS4.1 cells; type: cell-based
How it was run: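 Huh-7 cells carrying HCV genotype 1b subgenomic replicon, grown in D-MEM/10% FBS with 0.5 mg/mL G418. Seeded at 7.5×10^3 cells/well with two-fold serial dilutions (top 75 μM), incubated 72 h at 37 °C. Viability by MTS-type Cell Titer 96 Aqueous One reagent; CC50 from % cytotoxicity versus concentration curves.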

SK-MES-1 = assay: Cytotoxicity against human SKMES1 cells after 96 hrs by MTT assay; type: functional; conditions: SK-MES-1, 96 h; how it was run: as §3
WIL2-NS = assay: Cytotoxicity against human WIL2-NS cells after 96 hrs by MTT assay; type: functional; how it was run: as §3
[13] = Cytotoxicity against human MRC5 cells after 96 hrs by MTT assay; type: cell-based; how it was run: as §3

Row | SMILES | CC50 [1] | CC50 [2] | CC50 at 96 h [3] | EC50 [4] | EC50 (Reovirus sp.) | EC50 [5] | EC50 (Coxsackievirus B5) | CC50 [6] | EC50 (Poliovirus 1) | EC50 (Yellow fever virus) | EC50 [7] | EC50 (Human alphaherpesvirus 1) | EC50 [8] | EC50 (Human orthopneumovirus) | CC50 (CCRF-CEM) | CC50 (CCRF-SB) | CC50 (MCF7) | CC50 (SK-MEL-28) | CC50 (DU-145) | CC50 (HepG2) | further results
1 | CCOC(=O)C(C)c1nc2c(Cl)c3ncccc3cc2[nH]c1=O (stereo unspecified) | > 100 µM | > 100 µM | 11 µM | > 100 µM | > 75 µM | > 100 µM | > 100 µM | 75 µM | > 100 µM | 50 µM | > 11 µM | > 100 µM | 10 µM | 62 µM |  |  |  |  |  |  | 
2 | O=c1[nH]c2cc3cccnc3c(Cl)c2nc1-c1ccccc1 | > 100 µM | > 100 µM | 22 µM | > 100 µM | > 100 µM | > 100 µM | > 100 µM | > 100 µM | > 100 µM | > 100 µM | > 22 µM | > 100 µM | 11 µM | 12 µM | 16 µM | 19 µM | 7.6 µM | 5.6 µM | 7.4 µM | 8 µM | IC50 [9]: 1 µM; IC50 [10]: > 10 µM; EC50 (Hepatitis C virus): > 11 µM; CC50 at 96 h [11]: 16 µM; CC50 [12]: 11 µM; CC50 (SK-MES-1): 8 µM
3 | O=c1[nH]c2cc3cccnc3c(Cl)c2nc1Cc1ccccc1 | 88 µM | > 100 µM | 15 µM | > 88 µM | > 100 µM | > 88 µM | > 88 µM | > 100 µM | > 88 µM | > 100 µM | > 15 µM | > 88 µM | 2.6 µM | > 88 µM | 19 µM | 25 µM | > 100 µM | > 100 µM | ≥ 100 µM | 72 µM | IC50 [9]: 1.2 µM; IC50 [10]: > 10 µM; CC50 (WIL2-NS): 33 µM; EC50 (Hepatitis C virus): > 65 µM; CC50 at 96 h [11]: > 100 µM; CC50 [12]: 65 µM; CC50 (SK-MES-1): > 100 µM
4 | O=c1[nH]c2cc3c(O)ccnc3c(Cl)c2nc1-c1ccccc1 | ≥ 100 µM | > 100 µM | > 100 µM | > 100 µM | > 100 µM | > 100 µM | > 100 µM | > 100 µM | > 100 µM | > 100 µM | > 100 µM | ≥ 100 µM | 100 µM | > 100 µM |  |  |  |  |  |  | 
5 | CC[C@@]1(O)C(=O)OCc2c1cc1n(c2=O)Cc2cc3ccccc3nc2-1 [CAMPTOTHECIN] |  |  |  |  |  |  |  |  |  |  |  |  |  |  | 0.003 µM | 0.004 µM | 0.02 µM | 0.07 µM | 0.015 µM | 0.02 µM | CC50 at 96 h [13]: 0.2 µM; CC50 (WIL2-NS): 0.005 µM; CC50 at 96 h [11]: 0.3 µM; CC50 (SK-MES-1): 0.03 µM
